Measured values: ChEMBL document CHEMBL4823296, “NMR-Guided Design of Potent and Selective EphA4 Agonistic Ligands” (J Med Chem, 2021)
≈ marks a conversion by molar mass, not a printed value. Calls of active or inactive are those of the source. No cut-off for these calls is given here. Non-standard residues stand in square brackets, D forms with d. Residues, ends and D or L forms follow the SMILES beside them. *: point of attachment. Cyclohexanoyl(1S,3S-3-NH2) = N[C@H]1CCC[C@H](C(=O)*)C1; Trp(5-OH) = N[C@@H](Cc1c[nH]c2ccc(O)cc12)C(=O)O; NH(4-morpholinophenyl) = c1cc(N2CCOCC2)ccc1N*; Bip = N[C@@H](Cc1ccc(-c2ccccc2)cc1)C(=O)O; hArg = N=C(N)NCCCC[C@H](N)C(=O)O

Experiments:
[1] = molecular target: T1, Ephrin type-A receptor 4 (Homo sapiens, UniProt P54764); experiment: Binding affinity to N-terminal His tagged EphA4 LBD (unknown origin) (29 to 209 residues) expressed in Rosetta-Gami B(DE3) cells by isothermal titration calorimetry
T1 sequence (P54764 whole entry, the tested form may be a part): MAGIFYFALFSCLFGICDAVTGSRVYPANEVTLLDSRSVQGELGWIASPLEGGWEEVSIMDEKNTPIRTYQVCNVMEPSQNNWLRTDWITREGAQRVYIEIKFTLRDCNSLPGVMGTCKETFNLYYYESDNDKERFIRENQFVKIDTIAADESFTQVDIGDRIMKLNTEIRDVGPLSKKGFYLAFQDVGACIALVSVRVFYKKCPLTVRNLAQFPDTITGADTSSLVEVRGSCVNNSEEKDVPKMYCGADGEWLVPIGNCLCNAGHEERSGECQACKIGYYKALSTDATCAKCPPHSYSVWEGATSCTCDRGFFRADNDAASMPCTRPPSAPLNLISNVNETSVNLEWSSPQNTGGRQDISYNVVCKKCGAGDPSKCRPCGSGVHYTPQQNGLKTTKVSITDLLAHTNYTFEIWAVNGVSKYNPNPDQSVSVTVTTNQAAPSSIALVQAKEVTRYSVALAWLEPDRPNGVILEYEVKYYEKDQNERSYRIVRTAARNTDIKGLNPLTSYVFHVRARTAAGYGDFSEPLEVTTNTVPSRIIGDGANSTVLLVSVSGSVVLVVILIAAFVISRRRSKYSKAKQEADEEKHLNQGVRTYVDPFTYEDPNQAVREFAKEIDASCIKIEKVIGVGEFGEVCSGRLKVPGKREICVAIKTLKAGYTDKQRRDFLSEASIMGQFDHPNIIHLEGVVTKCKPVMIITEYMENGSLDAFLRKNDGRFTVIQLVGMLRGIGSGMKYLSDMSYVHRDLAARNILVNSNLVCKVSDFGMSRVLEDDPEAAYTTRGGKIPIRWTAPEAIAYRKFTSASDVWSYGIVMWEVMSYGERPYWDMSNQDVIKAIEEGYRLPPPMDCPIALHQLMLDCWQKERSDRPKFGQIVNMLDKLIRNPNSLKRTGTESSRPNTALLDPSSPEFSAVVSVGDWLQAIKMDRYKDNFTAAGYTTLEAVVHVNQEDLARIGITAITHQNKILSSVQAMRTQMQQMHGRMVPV

[2] = Aqueous solubility of compound; format: physicochemical; conditions: buffer
[3] = molecular target: T1, Ephrin type-A receptor 4; experiment: Displacement of EphrinA5 from N-terminal His tagged EphA4 LBD (unknown origin) (29 to 209 residues) expressed in Rosetta-Gami B(DE3) cells by 2D-[13C-1H] HSQC NMR spectroscopy; format: cell-based; conditions: filed as agonist
[4] = molecular target: Ephrin type-A receptor 4 (Mus musculus) (UniProt Q03137); experiment: Agonist activity at EphA4 in B6-Cg-Tg(Hlxb9-GFP)1Tmj/J (Hb9-GFP) mouse primary spinal cord motor neuron cells assessed as protein phosphorylation at […] residues at 1 to 10 uM incubated for 30 mins by Western blotting analysis; conditions: filed as agonist, dose 1-10 µM
Chain of Ephrin type-A receptor 4 (Mus musculus) (Q03137 whole entry): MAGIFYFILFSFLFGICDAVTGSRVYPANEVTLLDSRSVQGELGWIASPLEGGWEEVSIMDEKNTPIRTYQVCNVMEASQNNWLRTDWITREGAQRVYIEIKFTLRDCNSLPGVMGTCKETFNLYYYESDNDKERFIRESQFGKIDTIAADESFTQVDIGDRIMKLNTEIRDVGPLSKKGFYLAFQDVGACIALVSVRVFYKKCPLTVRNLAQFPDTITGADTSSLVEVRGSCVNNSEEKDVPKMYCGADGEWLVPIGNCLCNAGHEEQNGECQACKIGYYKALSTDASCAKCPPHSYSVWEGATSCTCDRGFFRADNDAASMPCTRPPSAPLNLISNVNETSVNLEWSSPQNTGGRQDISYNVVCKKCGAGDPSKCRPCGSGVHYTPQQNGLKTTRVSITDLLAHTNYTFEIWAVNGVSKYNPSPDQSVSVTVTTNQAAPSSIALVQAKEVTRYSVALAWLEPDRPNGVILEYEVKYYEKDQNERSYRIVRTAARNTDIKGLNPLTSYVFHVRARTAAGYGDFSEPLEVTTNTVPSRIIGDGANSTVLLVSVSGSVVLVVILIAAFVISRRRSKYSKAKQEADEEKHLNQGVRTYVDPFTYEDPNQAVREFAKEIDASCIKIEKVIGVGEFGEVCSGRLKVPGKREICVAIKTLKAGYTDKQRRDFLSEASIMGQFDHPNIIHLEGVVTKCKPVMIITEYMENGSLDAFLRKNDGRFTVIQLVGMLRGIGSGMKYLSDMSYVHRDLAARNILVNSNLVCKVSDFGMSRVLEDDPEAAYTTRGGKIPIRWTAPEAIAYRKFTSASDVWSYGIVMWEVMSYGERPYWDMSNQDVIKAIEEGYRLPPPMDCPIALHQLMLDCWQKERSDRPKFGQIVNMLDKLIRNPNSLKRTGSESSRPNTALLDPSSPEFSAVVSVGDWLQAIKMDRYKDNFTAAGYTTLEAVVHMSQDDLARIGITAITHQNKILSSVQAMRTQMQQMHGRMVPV
Method in brief: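 Hb9-GFP mouse motor neurons from P0–2 spinal cords (papain/DNase I dissociation, OptiPrep purification), plated on poly-D-lysine/laminin in Neurobasal/B27, then 5% horse serum plus CNTF; at 2 DIV treated 30 min at 37°C, 5% CO2/10% O2, at 1 or 10 μM; 0.1% DMSO, pre-clustered Fc and ephrinA1-Fc (2 μg/mL) controls. Lysates immunoprecipitated with anti-EphA4, blotted for phosphotyrosine, reprobed for EphA4; pEphA4/total EphA4 band density ratio; SEM, each experiment repeated 3 times.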

[5] = molecular target: Ephrin type-A receptor 4 (Mus musculus) (UniProt Q03137); experiment: Agonist activity at EphA4 in B6-Cg-Tg(Hlxb9-GFP)1Tmj/J (Hb9-GFP) mouse spinal cord motor neurons assessed as induction of growth cone collapse at 1 to 10 uM by rhodamine-coupled phalloidin dye based inverted fluorescent microscopic method; conditions: filed as agonist, dose 1-10 µM
Method in brief: (§1)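 Primary Hb9-GFP mouse spinal cord motor neurons at 2 DIV treated as in receptor activation assay (30 min, 37°C), 1 or 10 μM, alone or with pre-clustered ephrinA1-Fc (2 μg/mL); 0.1% DMSO negative control. Fixed in 2% paraformaldehyde, F-actin stained with rhodamine-phalloidin, ChAT immunolabelled; 20× fluorescence imaging, percent collapsed growth cones, 100 images per group; SEM, n=4–6 coverslips.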

[6] = molecular target: Ephrin type-A receptor 4 (Mus musculus) (UniProt Q03137); experiment: Agonist activity at EphA4 in B6-Cg-Tg(Hlxb9-GFP)1Tmj/J (Hb9-GFP) mouse spinal cord motor neurons assessed as induction of growth cone collapse at 1 to 10 uM in presence of ephrin A1-Fc by rhodamine-coupled phalloidin dye based inverted fluorescent microscopic method; conditions: filed as agonist, dose 1-10 µM; method in brief: as §1
[7] = system: Neuron; experiment: Cytoprotective activity against patient derived induced astrocyte-mediated B6-Cg-Tg(Hlxb9-GFP)1Tmj/J (Hb9-GFP) mouse motor neuron death at 10 uM measured after 3 days by imaging method; format: functional, tissue-based; conditions: time 3.0 day
Method in brief: (§2)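 Patient fibroblast-derived NPCs differentiated 5 days into induced astrocytes (DMEM, 10% FBS, 0.2% N2), seeded 10,000 per well; 24 h later GFP+ (HB9 promoter) motor neurons sorted from mouse embryoid bodies added at 10,000 per well together with compound. Imaged up to 3 days; neurons with neurites >50 μm counted alive, normalized to healthy-control survival; at least 2 independent experiments.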

[8] = molecular target: Ephrin type-A receptor 2 (Homo sapiens, UniProt P29317); experiment: Binding affinity to N-terminal His tagged EphA2 LBD (27 to 200 residues) (unknown origin) expressed in Origami (DE3) cells by isothermal titration calorimetry
Chain of Ephrin type-A receptor 2 (P29317 whole entry, the tested form may be a part): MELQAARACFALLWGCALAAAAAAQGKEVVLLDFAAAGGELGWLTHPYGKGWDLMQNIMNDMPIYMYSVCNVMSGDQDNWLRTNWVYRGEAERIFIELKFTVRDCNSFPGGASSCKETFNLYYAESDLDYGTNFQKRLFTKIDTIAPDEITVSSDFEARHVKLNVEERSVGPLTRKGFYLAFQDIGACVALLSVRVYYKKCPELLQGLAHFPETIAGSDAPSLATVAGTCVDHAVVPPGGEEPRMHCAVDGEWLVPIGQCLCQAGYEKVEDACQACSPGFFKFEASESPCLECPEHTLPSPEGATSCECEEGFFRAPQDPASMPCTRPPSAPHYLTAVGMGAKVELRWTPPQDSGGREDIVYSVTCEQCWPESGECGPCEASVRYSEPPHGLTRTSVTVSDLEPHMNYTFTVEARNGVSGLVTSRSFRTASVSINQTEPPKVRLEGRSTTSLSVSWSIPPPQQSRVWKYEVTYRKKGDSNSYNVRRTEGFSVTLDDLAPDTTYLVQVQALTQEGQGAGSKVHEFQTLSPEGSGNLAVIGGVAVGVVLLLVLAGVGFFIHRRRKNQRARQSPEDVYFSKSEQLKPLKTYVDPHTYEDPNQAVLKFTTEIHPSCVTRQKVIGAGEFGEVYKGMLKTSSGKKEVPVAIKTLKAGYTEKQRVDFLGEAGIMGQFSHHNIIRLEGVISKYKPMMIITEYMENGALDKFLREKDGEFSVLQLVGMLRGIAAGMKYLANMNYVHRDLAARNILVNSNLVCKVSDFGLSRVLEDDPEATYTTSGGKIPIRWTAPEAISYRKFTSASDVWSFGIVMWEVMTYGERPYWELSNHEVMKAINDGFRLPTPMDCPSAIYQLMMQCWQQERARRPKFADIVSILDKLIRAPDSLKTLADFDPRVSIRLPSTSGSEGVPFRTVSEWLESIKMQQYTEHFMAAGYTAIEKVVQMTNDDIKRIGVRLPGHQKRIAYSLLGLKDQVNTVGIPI

[9] = system: Neuron; experiment: Cytoprotective activity against patient derived induced astrocyte-mediated B6-Cg-Tg(Hlxb9-GFP)1Tmj/J (Hb9-GFP) mouse motor neuron death at 100 uM measured after 3 days by imaging method; format: functional, tissue-based; conditions: time 3.0 day; method in brief: as §2

Kd [8] | solubility ([2]; read-out: solubility) [µM] | Compound | Kd [1] [nM] | solubility [2] [µM] | Activity [3] | Activity [4] | Activity [5] | Activity [6] | Activity [7] | Activity [9]
 |  | N=C(N)NCCCC[C@H](NC(=O)[C@H](Cc1ccc(-c2ccccc2)cc1)NC(=O)[C@H](Cc1c[nH]c2ccc(O)cc12)NC(=O)[C@H]1CCC[C@H](N)C1)C(=O)NCC(=O)Nc1ccc(N2CCOCC2)cc1 ({Cyclohexanoyl(1S,3S-3-NH2)}-[Trp(5-OH)][Bip][hArg]G-{NH(4-morpholinophenyl)}) | 113 | > 50000 | Active | Active | Active | Active | Active | 
Not Active | 100 (≈ 80.7 µg/mL) | COc1ccc2[nH]cc(CCNC(=O)[C@H](Cc3ccncc3)NC(=O)[C@H](Cc3ccc(Cl)cc3)NC(=O)[C@H](Cc3c[nH]c4ccc(O)cc34)NC(=O)CCCN)c2c1 |  |  |  |  |  |  |  | Active
